# Screens from PubChem.
# Most compounds without a hit are left out; they make up all but 1.3% or so of the library.
# UCH37 inh: inhibitors of human deubiquitinating enzyme UCH37; Q9Y5K5; purified proteasome/UCH37, Ub-AMC cleavage fluorescence; inhibition, % (concentration not given with the values); 330,000 compounds, 0.33% hits;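 active = mean inhibition over replicate wells above about 20%, limit read from the data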;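 also: 0% = compound-free wells with enzyme and 100% = wells lacking proteasome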
#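 Material: human UCH37 enzyme supplied as purified proteasome complex / Amount: 0.15 nM proteasome as dispensed / Buffer or medium: pH 7.4 Tris-HCl (50 mM) with ovalbumin, ATP-MgCl2, DTT / Times: preincubation 30 min, reaction 25 min, room temperature / Technique: AMC fluorescence from Ub-AMC cleavage, excitation 355 nm, emission 460 nm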
# Casp6 inh: caspase-6 (human) enzyme inhibition; purified caspase-6, Z-VEID-R110 cleavage fluorescence; inhibition, % at 12.5 µM; 350,000 compounds, 0.53% hits; AID 686996;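 active = mean inhibition across replicates at least about 35%, with every replicate also reaching that limit, limit read from the data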;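 also: 0% = median of neutral control wells and 100% = no fluorescence left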
# TDP2 absorb: TDP2 (human) inhibition, absorbance primary screen; recombinant TDP2, T5PNP hydrolysis, p-nitrophenol absorbance 415 nm; inhibition, % at 12.8 µM; 370,000 compounds, 0.34% hits;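 active = inhibition above the mean of all tested compounds plus 3 SD, set per campaign, cut at about 25% in these data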;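 also: 0% = DMSO with enzyme and 100% = buffer with substrate but no TDP2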
#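 test system = human TDP2 enzyme | input = TDP2 enzyme at 120 nM final | medium = 50 mM Tris-HCl pH 7.5 with Mg2+, KCl, DTT, BSA | also added = T5PNP substrate, 5 mM | times = 2 h at 37 °C | technique = epi absorbance | benchmarks = high control without enzyme, low control DMSO plus TDP2 | replication = each compound tested once, singlicate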
# NSD2 HMT inh: inhibitors of human histone methyltransferase NSD2 | NSD2 peptide methylation, AlphaScreen, 120 min | inhibition, % at 12.5 µM | 310,000 compounds, 0.54% hits | AID 743445; in the data active = inhibition above about 50%
# LEDGF integ inh: blocks HIV-1 LEDGF/p75-dependent DNA integration | 370,000 compounds, 0.64% hits | inhibition, % at 3.7 µM | TR-FRET IN-LEDGF/p75 DNA integration, Eu/Cy5;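 active = inhibition above the screen-wide mean plus 3 SD, cut at about 13% in these data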;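 also: signal is the Cy5 over europium emission ratio at 671 and 618 nm; 0% = plate median of compound wells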
# UCH37 confirm: confirmation of human UCH37 deubiquitinating enzyme inhibitors; shares compounds with UCH37 inh; Proteasome-bound UCH37, Ub-AMC cleavage fluorescence; inhibition, % at 20 µM; 480 compounds, 27% hits; AID 624100;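 active = average inhibition over replicates above about 50%, so the earlier screening hit is confirmed, limit read from the data; inactive = the rest, counted as false positives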;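 also: based on cleavage rate fitted by regression over a 30 min kinetic read; 0% = proteasome plus Ub-AMC and 100% = Ub-AMC without proteasome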
# CASP1 counter: selectivity counter-screen: inhibitors of human caspase-1. shares compounds with Casp6 inh. purified caspase-1, Z-YVAD-R110 cleavage fluorescence. activity change, negative = inhibition, % at 35 µM. 100 tested, under 10 active;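 active = compounds lowering fluorescence whose fitted half-maximal concentration is no more than twice their top tested dose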
# Target sequence (P29466 whole entry, looked up): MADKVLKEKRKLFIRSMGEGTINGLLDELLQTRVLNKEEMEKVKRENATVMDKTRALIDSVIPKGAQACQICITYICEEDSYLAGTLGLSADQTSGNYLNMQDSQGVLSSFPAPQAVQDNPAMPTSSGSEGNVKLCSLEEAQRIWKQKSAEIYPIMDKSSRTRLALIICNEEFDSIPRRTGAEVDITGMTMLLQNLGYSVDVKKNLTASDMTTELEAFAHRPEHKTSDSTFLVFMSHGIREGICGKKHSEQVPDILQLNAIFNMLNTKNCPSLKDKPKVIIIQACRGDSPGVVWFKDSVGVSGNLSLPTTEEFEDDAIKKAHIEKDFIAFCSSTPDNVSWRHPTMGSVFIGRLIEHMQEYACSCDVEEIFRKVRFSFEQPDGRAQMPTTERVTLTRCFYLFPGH
# TDP2 confirm: human TDP2 inhibition, confirmation; shares compounds with TDP2 absorb; recombinant human TDP2, absorbance read-out; inhibition, % at 12.8 µM; 1,100 compounds, 22% hits; in the data active = inhibition above about 25%;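 also: 0% = vehicle with enzyme and 100% = no enzyme buffer only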
# IN multimer up: activates HIV-1 integrase multimerization in LEDGF counter-screen; 2,000 compounds, 17% hits; shares compounds with LEDGF integ inh; activation, % at 7.7 µM; TR-FRET HIV-1 integrase multimerization, biochemical; AID 1053131; in the data active = activation above about 8.9%
# TR-FRET interf: TR-FRET optical interference, LEDGF/p75 integration counter-screen; TR-FRET optical interference counterscreen, HIV-1 IN multimerization; AID 1053135; 2,000 tested, under 10 active; inhibition, % at 7.7 µM; shares compounds with LEDGF integ inh;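 active = inhibition above the mean over all tested compounds plus 3 SD, which no compound reached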;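 also: 0% = integrase with antibodies and DMSO and 100% = antibodies without integrase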
# IN-LEDGF confirm: confirmation of HIV-1 LEDGF/p75-dependent integration inhibitors; inhibition, % at 3.7 µM; TR-FRET LEDGF/p75-dependent HIV-1 integration, biochemical; shares compounds with LEDGF integ inh; 2,000 compounds, 36% hits; in the data active = inhibition above about 14%
# AlphaScreen art: interferes with AlphaScreen signal, flagging NSD2 false positives; shares compounds with NSD2 HMT inh; AlphaScreen artifact counterscreen, preloaded methylated H4 peptide; AC35, µM (series often up to 10 µM), for the others: top-dose activity change, negative = signal loss; 1,500 compounds, 9.4% hits; AID 1053174; call rule not given here
# Active calls of the source: *; · = not tested or not shown; + = active, no number.
SMILES,UCH37 inh,Casp6 inh,TDP2 absorb,NSD2 HMT inh,LEDGF integ inh,others
Cc1c(N=C2C=CC(=O)c3ccccc32)c(=O)n(-c2ccccc2)n1C,60.8*,27.8,23.7,88.7*,5.8,UCH37 confirm=47.0;AlphaScreen art=-7.9%
CC1=C(SCc2ccccc2)C(=O)c2ccccc2C1=O,32.1*,64.3*,51.3*,21.9,24.4*,UCH37 confirm=47.9;IN multimer up=5.0;TR-FRET interf=-18.1;IN-LEDGF confirm=43.9*
CCOC(=O)C1(C)C=C(Nc2ccc(OC)cc2)C(=O)N1c1ccc(OC)cc1 (configuration not stated),-33.3,·,0.0,·,5.3,
CSc1ncccc1C(=O)OCC(=O)N1CCN(S(=O)(=O)c2ccc(C)cc2C)CC1,-0.1,2.1,1.0,-1.4,-2.1,
COc1cc(NC(C)CCCNC(C)C)c2ncccc2c1OC (configuration not stated),·,37.5*,16.2,111.4*,14.3*,CASP1 counter=0.7
O=C(O)/C(=C\c1ccc(Cl)c([N+](=O)[O-])c1)c1ccc(S(=O)(=O)N2CCCC2)s1,10.8,69.6*,-1.7,49.4,-1.2,CASP1 counter=10.9
O=C(O)CSc1cc(NS(=O)(=O)c2cccc([N+](=O)[O-])c2)c2ccccc2c1O,30.5*,68.0*,62.9*,·,16.0*,UCH37 confirm=82.7*;TDP2 confirm=70.1*;IN multimer up=4.2;TR-FRET interf=-15.1;IN-LEDGF confirm=63.0*
CC(=NNC(=O)c1ccncc1)c1c[nH]c2ccccc12,8.8,·,·,·,·,
Cc1ccc2nsnc2c1N,-2.4,0.6,10.1,4.3,2.0,
CN1CCN(C2=C(Cl)C(=O)c3ccccc3C2=O)CC1,96.7*,98.6*,68.9*,106.1*,34.2*,UCH37 confirm=96.6*;TDP2 confirm=80.0*;IN multimer up=3.2;TR-FRET interf=-11.6;IN-LEDGF confirm=72.8*;AlphaScreen art=-3.4%
Cc1cc(/C=C2\SC(=O)NC2=O)c(C)n1-c1ccc(N2CCOCC2)cc1,2.8,-0.1,-3.9,10.0,-1.9,
O=c1c2ccccc2nc(/C=C/c2cccnc2)n1CCc1ccccc1,·,5.9,-9.8,-2.1,2.5,
NC1=C(Cl)C(=O)c2ccc(S(N)(=O)=O)cc2C1=O,89.1*,99.8*,76.0*,114.0*,29.2*,UCH37 confirm=92.2*;TDP2 confirm=73.7*;IN multimer up=11.9*;TR-FRET interf=-42.3;IN-LEDGF confirm=76.0*;AlphaScreen art=-1.8%
Cc1[nH][nH]c(=O)c1C(c1c(C)[nH][nH]c1=O)c1cn(C)c2ccccc12,89.6*,34.7,48.7*,51.4*,0.0,UCH37 confirm=56.7*;TDP2 confirm=20.7;AlphaScreen art=-3.1%
CCN(CC)c1ccc(C(=O)NN=C(C)c2cccnc2)cc1,16.9,·,·,·,·,
COc1ccc(NC(=O)CSc2nc(O)cc(=O)n2-c2ccc(OC)cc2)cc1,-0.3,1.3,-7.6,-3.7,3.8,
COc1ccc(C=NNC(=O)COc2ccccc2-c2ccccc2)cc1,1.4,·,·,·,·,
COc1ccc(C(=O)NCC(=O)NN=Cc2ccc(C)o2)cc1OC,4.4,·,·,·,·,
O=Nc1c(O)ccc2cc(S(=O)(=O)O)ccc12,9.2,·,·,43.5,·,
O=C1C=C(N2CCOCC2)c2cccc3cccc1c23,·,-8.2,-0.1,·,0.0,
[O-][n+]1cccc2c(Br)cc(Br)c(O)c21,45.3*,26.3,2.6,60.8*,5.2,UCH37 confirm=19.9;AlphaScreen art=-4.6%
O=C1C=C(N(CCO)Cc2ccccc2)c2ccccc2C1=O,91.6*,·,·,75.9*,·,UCH37 confirm=111.4*;AlphaScreen art=-3.7%
